# Test results from ChEMBL document CHEMBL3414437, “Synthesis of CDDO-amino acid-nitric oxide donor trihybrids as potential antitumor agents against both drug-sensitive and drug-resistant colon cancer” (J Med Chem, 2015).
# Active and inactive are the calls of the source. No cut-off for these calls is given here.
# Legend:
# [1] = tested on: HCT-8; assay: Induction of apoptosis in FU-resistant human HCT8 cells assessed as late apoptotic cells level at 0.25 uM incubated for 24 hrs by FITC-Annexin-V and propidium iodide staining based flow cytometry (reference value: 0.95%); assay type: functional
# [2] = tested on: HCT-8; assay: Induction of apoptosis in human HCT8 cells assessed as necrotic cells level at 0.5 uM incubated for 24 hrs by FITC-Annexin-V and propidium iodide staining based flow cytometry (reference value: 2.58%); assay type: functional
# [3] = tested on: HCT-8; assay: Induction of apoptosis in human HCT8 cells assessed as necrotic cells level at 0.25 uM incubated for 24 hrs by FITC-Annexin-V and propidium iodide staining based flow cytometry (reference value: 2.58%); assay type: functional
# [4] = tested on: HCT-8; assay: Induction of apoptosis in FU-resistant human HCT8 cells assessed as viable cells level at 0.25 uM incubated for 24 hrs by FITC-Annexin-V and propidium iodide staining based flow cytometry (reference value: 90%); assay type: functional
# [5] = tested on: HCT-8; assay: Induction of apoptosis in human HCT8 cells assessed as viable cells level at 0.25 uM incubated for 24 hrs by FITC-Annexin-V and propidium iodide staining based flow cytometry (reference value: 92%); assay type: functional
# [6] = tested on: HCT-8; assay: Induction of apoptosis in human HCT8 cells assessed as late apoptotic cells level at 0.25 uM incubated for 24 hrs by FITC-Annexin-V and propidium iodide staining based flow cytometry (reference value: 4.23%); assay type: functional
# [7] = tested on: HCT-8; assay: Induction of apoptosis in 5-FU resistant human HCT8 cells incubated for 24 hrs by FITC-Annexin-V and propidium iodide staining based flow cytometry; assay type: functional, cell-based
# [8] = tested on: HCT-8; assay: Induction of apoptosis in human HCT8 cells assessed as viable cells level at 0.5 uM incubated for 24 hrs by FITC-Annexin-V and propidium iodide staining based flow cytometry (reference value: 92%); assay type: functional
# [9] = Antiproliferative activity against human CCD-841-CoN cells assessed as inhibition of cell proliferation after 72 hrs by MTT assay; assay type: cell-based
# Outline: (§1)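 Cells (1.0 × 10^4/well) grown overnight in DMEM with 10% FBS. Treated in triplicate with eight concentrations ([…]) of compound from DMSO stock, final DMSO <0.4%, for 72 h. MTT added for the last 4 h, formazan dissolved in DMSO, read at 570 nm. Inhibition = (Acontrol−Atreated)/Acontrol. IC50 given as mean ± SD of three independent experiments.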
# [10] = tested on: HCT-8; assay: Induction of apoptosis in FU-resistant human HCT8 cells assessed as necrotic cells level at 1 uM incubated for 24 hrs by FITC-Annexin-V and propidium iodide staining based flow cytometry (reference value: 0.958%); assay type: functional
# [11] = tested on: HCT-8; assay: Induction of apoptosis in FU-resistant human HCT8 cells assessed as necrotic cells level at 0.5 uM incubated for 24 hrs by FITC-Annexin-V and propidium iodide staining based flow cytometry (reference value: 0.958%); assay type: functional
# [12] = tested on: HCT-8; assay: Induction of apoptosis in FU-resistant human HCT8 cells assessed as early apoptotic cells level at 0.5 uM incubated for 24 hrs by FITC-Annexin-V and propidium iodide staining based flow cytometry (reference value: 2.07%); assay type: functional
# [13] = tested on: HCT-8; assay: Induction of apoptosis in FU-resistant human HCT8 cells assessed as viable cells level at 0.5 uM incubated for 24 hrs by FITC-Annexin-V and propidium iodide staining based flow cytometry (reference value: 90%); assay type: functional
# [14] = tested on: HCT-8; assay: Induction of apoptosis in FU-resistant human HCT8 cells assessed as necrotic cells level at 0.25 uM incubated for 24 hrs by FITC-Annexin-V and propidium iodide staining based flow cytometry (reference value: 0.958%); assay type: functional
# [15] = tested on: HCT-8; assay: Induction of apoptosis in FU-resistant human HCT8 cells assessed as early apoptotic cells level at 1 uM incubated for 24 hrs by FITC-Annexin-V and propidium iodide staining based flow cytometry (reference value: 2.07%); assay type: functional
# [16] = tested on: HCT-8; assay: Induction of apoptosis in FU-resistant human HCT8 cells assessed as viable cells level at 1 uM incubated for 24 hrs by FITC-Annexin-V and propidium iodide staining based flow cytometry (reference value: 90%); assay type: functional
# [17] = tested on: HCT-8; assay: Induction of apoptosis in FU-resistant human HCT8 cells assessed as late apoptotic cells level at 1 uM incubated for 24 hrs by FITC-Annexin-V and propidium iodide staining based flow cytometry (reference value: 0.95%); assay type: functional
# [18] = tested on: HCT-8; assay: Induction of apoptosis in human HCT8 cells assessed as early apoptotic cells level at 0.25 uM incubated for 24 hrs by FITC-Annexin-V and propidium iodide staining based flow cytometry (reference value: 1.21%); assay type: functional
# [19] = tested on: HCT-8; assay: Induction of apoptosis in human HCT8 cells assessed as viable cells level at 1 uM incubated for 24 hrs by FITC-Annexin-V and propidium iodide staining based flow cytometry (reference value: 92%); assay type: functional
# [20] = tested on: HCT-8; assay: Induction of apoptosis in FU-resistant human HCT8 cells assessed as late apoptotic cells level at 0.5 uM incubated for 24 hrs by FITC-Annexin-V and propidium iodide staining based flow cytometry (reference value: 0.95%); assay type: functional
# [21] = Antiproliferative activity against 5-FU resistant human HCT8 cells assessed as inhibition of cell proliferation after 72 hrs by MTT assay; assay type: functional, cell-based; settings: HCT-8, 72 h; outline: as §1
# [22] = tested on: HCT-8; assay: Induction of apoptosis in human HCT8 cells assessed as late apoptotic cells level at 1 uM incubated for 24 hrs by FITC-Annexin-V and propidium iodide staining based flow cytometry (reference value: 4.23%); assay type: functional
# [23] = tested on: HCT-8; assay: Induction of apoptosis in FU-resistant human HCT8 cells assessed as early apoptotic cells level at 0.25 uM incubated for 24 hrs by FITC-Annexin-V and propidium iodide staining based flow cytometry (reference value: 2.07%); assay type: functional
# [24] = tested on: HCT-8; assay: Induction of apoptosis in human HCT8 cells assessed as necrotic cells level at 1 uM incubated for 24 hrs by FITC-Annexin-V and propidium iodide staining based flow cytometry (reference value: 2.58%); assay type: functional
# [25] = tested on: HCT-8; assay: Induction of apoptosis in human HCT8 cells assessed as late apoptotic cells level at 0.5 uM incubated for 24 hrs by FITC-Annexin-V and propidium iodide staining based flow cytometry (reference value: 4.23%); assay type: functional
# [26] = tested on: HCT-8; assay: Induction of apoptosis in human HCT8 cells assessed as early apoptotic cells level at 0.5 uM incubated for 24 hrs by FITC-Annexin-V and propidium iodide staining based flow cytometry (reference value: 1.21%); assay type: functional
# [27] = Antiproliferative activity against human HCT8 cells assessed as inhibition of cell proliferation after 72 hrs by MTT assay; assay type: functional, cell-based; settings: HCT-8, 72 h; outline: as §1
# [28] = tested on: HCT-8; assay: Induction of apoptosis in human HCT8 cells assessed as early apoptotic cells level at 1 uM incubated for 24 hrs by FITC-Annexin-V and propidium iodide staining based flow cytometry (reference value: 1.21%); assay type: functional
# [29] = molecular target: Signal transducer and activator of transcription 3 (Homo sapiens) (UniProt P40763); assay: Inhibition of STAT3 protein phosphorylation in FU-resistant human HCT8 cells at 1 uM incubated for 24 hrs by Western blotting method; assay type: cell-based; settings: HCT-8
# Chain of Signal transducer and activator of transcription 3 (Homo sapiens) (P40763 whole entry): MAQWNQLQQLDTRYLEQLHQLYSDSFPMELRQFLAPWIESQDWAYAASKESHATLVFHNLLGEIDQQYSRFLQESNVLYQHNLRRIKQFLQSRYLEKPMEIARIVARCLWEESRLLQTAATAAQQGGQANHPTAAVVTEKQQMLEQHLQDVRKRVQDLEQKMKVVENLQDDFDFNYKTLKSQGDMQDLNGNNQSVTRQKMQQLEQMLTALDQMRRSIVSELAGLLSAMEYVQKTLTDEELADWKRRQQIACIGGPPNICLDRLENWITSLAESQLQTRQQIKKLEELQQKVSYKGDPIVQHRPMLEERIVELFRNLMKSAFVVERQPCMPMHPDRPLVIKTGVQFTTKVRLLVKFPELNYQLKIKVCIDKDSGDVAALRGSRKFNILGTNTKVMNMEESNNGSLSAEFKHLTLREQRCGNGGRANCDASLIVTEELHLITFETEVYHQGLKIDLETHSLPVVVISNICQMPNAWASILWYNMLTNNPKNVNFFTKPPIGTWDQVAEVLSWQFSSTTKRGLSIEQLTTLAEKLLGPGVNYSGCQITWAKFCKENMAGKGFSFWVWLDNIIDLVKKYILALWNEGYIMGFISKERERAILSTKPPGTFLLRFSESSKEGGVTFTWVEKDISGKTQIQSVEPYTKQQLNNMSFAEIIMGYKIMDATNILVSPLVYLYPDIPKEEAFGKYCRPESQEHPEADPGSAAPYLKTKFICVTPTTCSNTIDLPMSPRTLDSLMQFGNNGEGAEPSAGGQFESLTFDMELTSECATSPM
# Outline: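 Cells (1 x 10^6) grown 24 h in 6 cm dishes, then exposed in duplicate for 24 h to 0.25, 0.5 or 1 µM compound, with or without PTIO. Lysates (20 µg/lane) were run on 7.5% SDS-PAGE, blotted to PVDF and blocked in 5% milk. HRP secondaries with ECL detection; bands quantified by densitometry against β-actin or GAPDH. Three separate experiments, mean ± SD.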
SMILES,Activity [1],Activity [2],Activity [3],Activity [4],Activity [5],Activity [6],Activity [8],IC50 [9],Activity [10],Activity [11],Activity [12],Activity [13],Activity [14],Activity [15],Activity [16],Activity [17],Activity [18],Activity [19],Activity [20],IC50 [21],also measured
CC1(C)CC[C@]2(C(=O)NCC(=O)OCC#CCOc3no[n+]([O-])c3S(=O)(=O)c3ccccc3)CC[C@]3(C)[C@H](C(=O)C=C4[C@@]5(C)C=C(C#N)C(=O)C(C)(C)[C@@H]5CC[C@]43C)[C@@H]2C1,21.4%,4.1%,2.31%,70.8%,74%,10.3%,62.8%,1.28 µM,7.36%,7.65%,7.59%,49.8%,2.53%,13.5%,34.3%,44.9%,3.92%,67.1%,34.6%,0.232 µM,Activity [7]: Dose-dependent effect; Activity [22]: 39%; Activity [23]: 5.44%; Activity [24]: 3.58%; Activity [25]: 24.7%; Activity [26]: 5.34%; IC50 [27]: 0.294 µM; Activity [28]: 9.51%
COC(=O)[C@]12CCC(C)(C)C[C@H]1[C@H]1C(=O)C=C3[C@@]4(C)C=C(C#N)C(=O)C(C)(C)[C@@H]4CC[C@@]3(C)[C@]1(C)CC2 [BARDOXOLONE METHYL],20.5%,3.18%,2.13%,71.1%,79.5%,14%,65.1%,0.316 µM,1.52%,1.73%,6.01%,64.2%,3.2%,10.9%,51.2%,36%,3.78%,57.5%,28.1%,0.363 µM,inhibition [29]: Active; Activity [22]: 29.8%; Activity [23]: 5.15%; Activity [24]: 3.31%; Activity [25]: 18.7%; Activity [26]: 6.8%; IC50 [27]: 0.399 µM; Activity [28]: 9.42%
